Measured values taken from the RNAGym collection of RNA variant scans (doi:10.1002/anie.201605470).

B1: Osa-1-4 twister ribozyme (parent)
chain: CCGCCUAACACUGCCAAUGCCGGUCCCAAGCCCGGAUAAAAGUGGAGGGGGCGG

Variants of: B1
Assay: self-cleavage, relative activity (ratio to wild type); higher = more cleavage; co-transcriptional
Summary of the method: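 Relative activity is the fraction cleaved divided by that of the wild-type ribozyme. The library came from a DNA template for a 54-nucleotide Oryza sativa twister ribozyme, doped at the 48 positions downstream of the cleavage site with 97 % wild-type base and 1 % of each other base. After 2 h of in vitro transcription at 37 °C with co-transcriptional self-cleavage, the RNA was reverse-transcribed with a template-switching oligonucleotide, amplified by PCR and deep-sequenced, and reads with or without upstream sequence gave the cleavage status.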

Row | Variant | self-cleavage
1 | G44U U24A | 0.09
2 | G44U U24C | 0.15
3 | G44U U24G | 0.04
4 | G44C G51C | 0.07
5 | G44C G51A | 0.67
6 | G44C G51U | 0.16
7 | G44U G49C | 0.08
8 | G44U G49U | 0.11
9 | G44U G49A | 0.12
10 | G44A G51U | 0.28
11 | G44A G51A | 0.79
12 | G44A G51C | 0.08
13 | U43A | 0.93
14 | U43G | 0.67
15 | U43C | 0.64
16 | G44U G47C | 0.07
17 | G44U G47A | 0.14
18 | G44U G47U | 0.1
19 | G44U U37A | 0.66
20 | G44U U37G | 0.95
21 | G44U U37C | 0.99
22 | G42U U24G | 0.02
23 | G42U U24A | 0.03
24 | G42U U24C | 0.03

Row | Variant | self-cleavage
25 | G45A U43A | 0.09
26 | G45A U43C | 0.09
27 | G45A U43G | 0.06
28 | A46C C52A | 0.07
29 | A46C C52U | 0.08
30 | A46C C52G | 0.09
31 | G44A U12G | 0.28
32 | G44A U12A | 0.65
33 | G44A U12C | 0.68
34 | G44A G47C | 0.09
35 | G44A G47A | 0.13
36 | G44A G47U | 0.12
37 | A46C G19U | 0.04
38 | A46C G19A | 0.05
39 | A46C G19C | 0.02
40 | A46C C15G | 0.04
41 | A46C C15A | 0.03
42 | A46C C15U | 0.04
43 | G45C U43A | 0.06
44 | G45C U43C | 0.06
45 | G45C U43G | 0.04
46 | A46C G22C | 0.03
47 | A46C G22A | 0.06
48 | A46C G22U | 0.04

Row | Variant | self-cleavage
49 | G45C U18G | 0.09
50 | G45C U18C | 0.1
51 | G45C U18A | 0.06
52 | G44U U43A | 0.66
53 | G44U U43C | 0.37
54 | G44U U43G | 0.11
55 | G45A U37C | 0.55
56 | G45A U37A | 0.25
57 | G45A U37G | 0.58
58 | A46C G13A | 0.02
59 | A46C G13U | 0.01
60 | A46C G13C | 0.01
61 | G42U G51C | 0.04
62 | G42U G51U | 0.07
63 | G42U G51A | 0.1
64 | A46C C31G | 0.02
65 | A46C C31A | 0.01
66 | A46C C31U | 0.04
67 | G45A G49A | 0.05
68 | G45A G49U | 0.04
69 | G45A G49C | 0.05
70 | G44U G54A | 0.88
71 | G44U G54U | 0.9
72 | G44U G54C | 0.92

Row | Variant | self-cleavage
73 | G44A U37C | 1.01
74 | G44A U37G | 1
75 | G44A U37A | 0.7
76 | G45U G53A | 0.07
77 | G45U G53C | 0.03
78 | G45U G53U | 0.05
79 | A46C C27G | 0.01
80 | A46C C27U | 0.04
81 | A46C C27A | 0.03
82 | G44A G50A | 0.71
83 | G44A G50U | 0.97
84 | G44A G50C | 0.91
85 | G45U U43C | 0.06
86 | G45U U43A | 0.06
87 | G45U U43G | 0.06
88 | A46C C14U | 0.03
89 | A46C C14G | 0.03
90 | A46C C14A | 0.02
91 | A46C A7G | 0.04
92 | A46C A7U | 0.02
93 | A46C A7C | 0.03
94 | A46C G30A | 0.01
95 | A46C G30C | 0.02
96 | G44C U24G | 0.01

Row | Variant | self-cleavage
97 | G44C U24A | 0.2
98 | G44C U24C | 0.2
99 | G45C U37C | 0.08
100 | G45C U37A | 0.05
101 | G45C U37G | 0.07
102 | A46C C33U | 0.03
103 | A46C C33G | 0.02
104 | A46C C33A | 0.04
105 | G44U G50A | 0.58
106 | G44U G50U | 0.97
107 | G44U G50C | 0.83
108 | G45C G48A | 0.03
109 | G45C G48U | 0.02
110 | G45C G48C | 0.04
111 | G45U G51C | 0.04
112 | G45U G51A | 0.08
113 | G45U G51U | 0.05
114 | A46C C11A | 0.04
115 | A46C C11U | 0.05
116 | A46C C11G | 0.03
117 | G44A U24A | 0.06
118 | G44A U24G | 0.03
119 | G44A U24C | 0.08
120 | G45C G54A | 0.08

Row | Variant | self-cleavage
121 | G45C G54C | 0.07
122 | G45C G54U | 0.17
123 | G45A U18G | 0.45
124 | G45A U18A | 0.43
125 | G45A U18C | 0.29
126 | G44C G49C | 0.07
127 | G44C G49A | 0.11
128 | G44C G49U | 0.1
129 | G45U U37C | 0.17
130 | G45U U37A | 0.09
131 | G45U U37G | 0.21
132 | A46C C9A | 0.03
133 | A46C C9G | 0.05
134 | A46C C9U | 0.02
135 | G44A U18A | 0.84
136 | G44A U18C | 0.83
137 | G44A U18G | 0.63
138 | G45U G48U | 0.04
139 | G45U G48C | 0.04
140 | G45U G48A | 0.04
141 | G44C G48C | 0.08
142 | G44C G48A | 0.08
143 | G44C G48U | 0.07
144 | G44U G51U | 0.19

Row | Variant | self-cleavage
145 | G44U G51A | 0.69
146 | G44U G51C | 0.07
147 | G42U G49C | 0.03
148 | G42U G49A | 0.04
149 | G42U G49U | 0.04
150 | G42U G47A | 0.05
151 | G42U G47C | 0.02
152 | G42U G47U | 0.03
153 | G45U U18A | 0.14
154 | G45U U18C | 0.14
155 | G45U U18G | 0.19
156 | G45U G47C | 0.04
157 | G45U G47U | 0.06
158 | G45U G47A | 0.04
159 | G45U G49C | 0.02
160 | G45U G49A | 0.04
161 | G45U G49U | 0.04
162 | G45C U12C | 0.05
163 | G45C U12G | 0.05
164 | G45C U12A | 0.06
165 | G45C U24G | 0.01
166 | G45C U24A | 0.04
167 | G45C U24C | 0.02
